According to ChEMBL document CHEMBL4619796, “Discovery of 3-Quinazolin-4(3H)-on-3-yl-2,N-dimethylpropanamides as Orally Active and Selective PI3Kα Inhibitors” (ACS Med Chem Lett, 2020):
Blank lines part the entries; values can stand above or below the compound they belong to. The source made the active and inactive calls. The rule behind the calls is not given here.

Assays:
[1] = molecular target: Phosphatidylinositol 4,5-bisphosphate 3-kinase catalytic subunit alpha isoform (Homo sapiens, UniProt P42336); assay: Inhibition of PI3Kalpha (unknown origin) using PIP2:3PS peptide as substrate preincubated for 15 mins followed by ATP addition at Km concentration and further incubated for 150 mins by ADP-Glo assay
[2] = Inhibition of PI3K in human MCF7 cells assessed as reduction in AKT phosphorylation at residue S473 incubated for 2 hrs followed by insulin addition by ELISA; assay type: cell-based; settings: MCF7, 2 h
[3] = species on record: Homo sapiens; assay: (§1) Selectivity ratio of IC50 for PI3Kbeta (unknown origin) using PIP2:3PS peptide as substrate preincubated for 15 mins followed by ATP addition at Km concentration and further incubated for 120 mins by ADP-Glo assay to IC50 for PI3Kalpha (unknown origin) using PIP2:3PS peptide as substrate preincubated for 15 mins followed by ATP addition at Km concentration and further incubated for 150 mins by ADP-Glo assay
[4] = species on record: Homo sapiens; assay: as §1, with “PI3Kdelta” for “PI3Kbeta”
[5] = species on record: Homo sapiens; assay: as §1, with “PI3Kgamma” for “PI3Kbeta”
[6] = Cmax in BALB/c mouse at 10 mg/kg, po by HPLC analysis; assay type: ADME, organism-based; design: dose 10 mg/kg, route oral; settings: in vivo
[7] = Dose normalized AUC (0 to last) in BALB/c mouse at 10 mg/kg, po by HPLC analysis; assay type: ADME, organism-based; settings: in vivo
[8] = test system: BT-474; assay: Antitumor activity against PI3KCA mutant human BT474 cells xenografted in BALB/c nude mouse assessed as tumor growth inhibition at 10 to 20 mg/kg, po administered once daily for 21 days by caliper method; assay type: functional, organism-based
Method in brief: (§2)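 BT-474 (PIK3CA mutant human breast ductal carcinoma) subcutaneous xenografts in Balb/c nude mice. Oral dosing once daily for 21 days. Vehicle 0.5% MC + 0.2% Tween 80. Read-out is tumor growth inhibition.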

[9] = Toxicity in BALB/c nude mouse xenografted with PI3KCA mutant human BT474 cells at 30 mg/kg, po administered once daily; assay type: organism-based, BT-474; settings: in vivo
Method in brief: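 Balb/c nude mice bearing BT-474 subcutaneous xenografts. Oral dosing at 30 mg/kg once daily.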

[10] = Clearance in BALB/c mouse at 1 mg/kg, […] by HPLC analysis; assay type: ADME, organism-based; settings: in vivo
[11] = Oral bioavailability in BALB/c mouse at 10 mg/kg by HPLC analysis; assay type: ADME, organism-based; settings: in vivo
[12] = test system: BT-474; assay: Antitumor activity against PI3KCA mutant human BT474 cells xenografted in BALB/c nude mouse assessed as tumor growth inhibition at 30 mg/kg, po administered once daily for 21 days by caliper method relative to control; assay type: functional; settings: BT-474, po, 504 h, read-out: TGI; method in brief: as §2
[13] = test system: SK-OV-3; assay: Antitumor activity against human SKOV3 cells xenografted in BALB/c nude mouse assessed as tumor growth inhibition at 10 to 100 mg/kg, po via gavage administered once daily and measured after 28 days by caliper method; assay type: functional, organism-based
Method in brief: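 SKOV-3 ovarian carcinoma subcutaneous xenografts in mice. Oral gavage once daily for 28 days at 10, 30 and 100 mg kg–1 day–1. Read-out is tumor growth inhibition.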

[14] = test system: BT-474; assay: Antitumor activity against PI3KCA mutant human BT474 cells xenografted in BALB/c nude mouse assessed as tumor growth inhibition at 30 mg/kg, po administered once daily and measured after 30 days by caliper method relative to control; assay type: functional; settings: BT-474, po, 720 h, read-out: TGI

Chain of Phosphatidylinositol 4,5-bisphosphate 3-kinase catalytic subunit alpha isoform (P42336 whole entry, canonical isoform): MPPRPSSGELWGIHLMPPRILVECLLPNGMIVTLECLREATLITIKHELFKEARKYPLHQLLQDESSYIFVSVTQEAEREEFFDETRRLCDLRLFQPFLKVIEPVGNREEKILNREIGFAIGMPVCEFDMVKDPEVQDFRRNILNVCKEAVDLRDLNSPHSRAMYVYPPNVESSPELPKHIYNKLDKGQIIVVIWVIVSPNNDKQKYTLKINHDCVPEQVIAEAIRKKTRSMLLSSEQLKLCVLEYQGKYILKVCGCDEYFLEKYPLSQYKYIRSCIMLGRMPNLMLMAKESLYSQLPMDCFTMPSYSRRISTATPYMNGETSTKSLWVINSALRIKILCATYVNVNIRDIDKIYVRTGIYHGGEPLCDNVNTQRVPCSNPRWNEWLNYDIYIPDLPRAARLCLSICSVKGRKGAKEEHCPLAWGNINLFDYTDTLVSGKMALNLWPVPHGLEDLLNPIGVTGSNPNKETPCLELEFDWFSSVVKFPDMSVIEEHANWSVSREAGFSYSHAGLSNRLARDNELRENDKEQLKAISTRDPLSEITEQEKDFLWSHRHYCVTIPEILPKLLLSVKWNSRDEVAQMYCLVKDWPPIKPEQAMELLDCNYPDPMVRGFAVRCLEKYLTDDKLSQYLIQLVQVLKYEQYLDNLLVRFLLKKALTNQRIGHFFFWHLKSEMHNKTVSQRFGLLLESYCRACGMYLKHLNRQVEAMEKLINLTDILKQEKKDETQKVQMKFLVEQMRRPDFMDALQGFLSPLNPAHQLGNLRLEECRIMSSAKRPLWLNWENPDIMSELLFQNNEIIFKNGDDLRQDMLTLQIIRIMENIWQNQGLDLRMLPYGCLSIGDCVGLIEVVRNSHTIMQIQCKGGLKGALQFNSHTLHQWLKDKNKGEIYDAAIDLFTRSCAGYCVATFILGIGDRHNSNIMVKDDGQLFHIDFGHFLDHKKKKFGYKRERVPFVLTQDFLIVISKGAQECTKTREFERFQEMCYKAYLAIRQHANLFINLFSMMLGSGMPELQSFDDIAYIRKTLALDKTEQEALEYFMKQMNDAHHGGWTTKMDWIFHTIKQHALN

SMILES: COc1ncc(-c2ccc3ncn(C[C@@H](C)C(N)=O)c(=O)c3c2)cc1NS(=O)(=O)c1ccc(F)cc1Cl
IC50 [1]: 2 nM
IC50 [2]: 17.1 nM
Ratio IC50 [3]: 83.2
Ratio IC50 [4]: 5.03
Ratio IC50 [5]: 7.38
TGI [13]: inactive
Cmax [6]: 4.45 µM
AUClast/dose [7]: 1631 nM.hr/(mg/kg)
CL/F [10]: 9.8 mL/min/kg
bioavailability [11]: 56.2%

SMILES: Cc1nc(NC(=O)N2CCC[C@H]2C(N)=O)sc1-c1ccnc(C(C)(C)C(F)(F)F)c1 [ALPELISIB]
inhibition in vivo at 30 mg/kg [14]: 80.2%

More lines, main results first:

IC50 [1]: 2.1 nM
IC50 [2]: 13.4 nM
Ratio IC50 [3]: 131
Ratio IC50 [4]: 5.38
Ratio IC50 [5]: 10.8
Cmax [6]: 37 µM
AUClast/dose [7]: 6260 nM·h
SMILES: CNC(=O)[C@H](C)Cn1cnc2ccc(-c3cnc(OC)c(NS(=O)(=O)c4ccc(Cl)cc4Cl)c3)cc2c1=O
TGI [8]: inactive
Activity [9]: Toxic

IC50 [1]: 4.4 nM
IC50 [2]: 87.1 nM
Ratio IC50 [3]: 155
Ratio IC50 [4]: 5.79
Ratio IC50 [5]: 10.4
Cmax [6]: 24.7 µM
AUClast/dose [7]: 2020 nM·h
CL/F [10]: 9 mL/min/kg
bioavailability [11]: 9%
SMILES: CNC(=O)[C@H](C)Cn1cnc2ccc(-c3cnc(OC)c(NS(=O)(=O)c4cccc(C(F)(F)F)c4)c3)cc2c1=O
inhibition in vivo at 30 mg/kg [12]: 41.1%

IC50 [1]: 1.1 nM
IC50 [2]: 0.45 nM
Ratio IC50 [3]: 175
Ratio IC50 [4]: 11.6
Ratio IC50 [5]: 8.87
Cmax [6]: 24 µM
AUClast/dose [7]: 5700 nM·h
SMILES: CNC(=O)[C@H](C)Cn1cnc2ccc(-c3cnc(OC)c(NS(=O)(=O)c4cccc(Cl)c4Cl)c3)cc2c1=O
TGI [8]: inactive
Activity [9]: Toxic
